According to ChEMBL document CHEMBL4145639, “Cytochalasans Produced by the Coculture of Aspergillus flavipes and Chaetomium globosum” (J Nat Prod, 2018):
Activity calls are given as the source filed them. The calls are words filed in the database; no cut-off is given here.

Legend:
Murine T-cell line = experiment: Immunomodulatory activity in Kunming mouse T cells assessed as inhibition of ConA-induced cell proliferation at 40 uM after 48 hrs by MTT assay; format: functional, cell-based
Outline: (§1)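 Splenocytes came from three male KM mice (25 g), seeded at 5 × 10^5 cells/well. Stimulation was 5 μg/mL ConA (T cells) or 10 μg/mL LPS (B cells), with compounds in DMSO at final 40 μM. After 48 h culture, MTT was read at 570 nm. Stimulated and unstimulated controls set baseline proliferation.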

Staphylococcus aureus = experiment: Antimicrobial activity against Staphylococcus aureus by agar well diffusion method; format: functional, organism-based
Outline: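 Agar-well diffusion against S. aureus (Gram-positive) and a Gram-negative organism the paper calls C. bacillus. Cefotaxime sodium and tetracycline served as positive controls, with solvent DMSO as the negative control.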

Escherichia coli = experiment: Antimicrobial activity against Escherichia coli by agar well diffusion method
B-cell line = experiment: Immunomodulatory activity in Kunming mouse B cells assessed as inhibition of LPS-induced cell proliferation at 40 uM after 48 hrs by MTT assay; format: functional, cell-based; outline: as §1
MCF7 = experiment: Antiproliferative activity against human MCF7 cells after 48 hrs by MTT assay; format: functional, cell-based; settings: MCF7, 48 h
Outline: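 Cells were grown in RPMI 1640 with 10% FBS, penicillin and streptomycin at 37 °C in 5% CO2 and seeded at 5000 cells/well. Compounds (50, 25, 12.5, 6.25, 3.12, 1.56 μM; final DMSO 0.5%) were added 24 h later and incubated 48 h. MTT was added for 4 h, cells lysed in SDS/isopropanol/HCl, and A570 read. Runs were triplicate, with doxorubicin as positive control. IC50 came from means ± SEM.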

Compound | inhibition (Murine T-cell line) | Activity (Staphylococcus aureus) | Activity (Escherichia coli) | inhibition (B-cell line) | IC50 (MCF7) [µM]
C/C1=C\[C@@H](C)C/C=C/[C@H]2[C@H](O)[C@@]3(C)O[C@@]4(CC(=O)c5ccccc5N)NC(=O)[C@]2(C(=O)CC[C@H](O)C1=O)[C@H]4[C@@H]3C | Active | inactive | inactive | – | –
C/C1=C\[C@H]2C=C(CO)[C@@H](C)[C@H]3[C@H](CC(C)C)NC(=O)[C@]32C(=O)CCC(=O)[C@@H](O)CC1 | Active | inactive | inactive | – | –
C/C1=C\[C@H]2C=C(CO)[C@@H](C)[C@H]3[C@H](CC(C)C)NC(=O)[C@]32C(=O)CCC(=O)[C@H](O)CC1 | – | inactive | inactive | Active | –
C/C1=C\[C@H]2C=C(CO)[C@@H](C)[C@H]3[C@H](CC(C)C)NC(=O)[C@]32C(=O)CC[C@@H](O)C(=O)CC1 | Active | inactive | inactive | – | –
C/C1=C\[C@H]2C=C(CO)[C@@H](C)[C@H]3[C@H](CC(C)C)NC(=O)[C@]32C(=O)CC[C@H](O)C(=O)CC1 | Active | inactive | inactive | – | –
C/C1=C\[C@@H](C)C/C=C/[C@H]2[C@@H]3O[C@]3(C)[C@@H](C)[C@H]3[C@H](C(O)c4c[nH]c5ccccc45)NC(=O)[C@]32C(=O)CC[C@H](O)C1=O (stereo in doubt; 5) | Active | inactive | inactive | – | –
C/C1=C\[C@@H](C)C/C=C/[C@H]2[C@@H]3O[C@]3(C)[C@@H](C)[C@H]3[C@H](C(O)c4c[nH]c5ccccc45)NC(=O)[C@]32C(=O)CC[C@H](O)C1=O (stereo in doubt; 6) | Active | inactive | inactive | Active | –
C=C1[C@@H](C)[C@H]2[C@H](C(OC)c3c[nH]c4ccccc34)NC(=O)[C@]23C(=O)CC[C@H](O)C(=O)/C(C)=C/[C@@H](C)C/C=C/[C@H]3[C@@H]1O (stereo in doubt; 7) | Active | inactive | inactive | Active | –
C=C1[C@@H](C)[C@H]2[C@H](C(OC)c3c[nH]c4ccccc34)NC(=O)[C@]23C(=O)CC[C@H](O)C(=O)/C(C)=C/[C@@H](C)C/C=C/[C@H]3[C@@H]1O (stereo in doubt; 8) [listing 1 of 2 here] | – | – | – | – | 20.7
C=C1[C@@H](C)[C@H]2[C@H](C(OC)c3c[nH]c4ccccc34)NC(=O)[C@]23C(=O)CC[C@H](O)C(=O)/C(C)=C/[C@@H](C)C/C=C/[C@H]3[C@@H]1O (stereo in doubt; 8) [listing 2 of 2 here] | Active | inactive | inactive | Active | –
COC(c1c[nH]c2ccccc12)[C@@H]1NC(=O)[C@@]23C(=O)CC[C@H](O)C(=O)/C(C)=C/[C@@H](C)C/C=C/[C@H]2[C@H](O)C(C)=C(C)[C@@H]13 (stereo in doubt; 9) | Active | inactive | inactive | Active | –
COC(c1c[nH]c2ccccc12)[C@@H]1NC(=O)[C@@]23C(=O)CC[C@H](O)C(=O)/C(C)=C/[C@@H](C)C/C=C/[C@H]2[C@H](O)C(C)=C(C)[C@@H]13 (stereo in doubt; 10) | – | inactive | inactive | Active | –
C/C1=C\[C@@H](C)C/C=C/[C@H]2[C@H](O)[C@@]3(C)O[C@@]4(CC56OC5Nc5ccccc56)NC(=O)[C@]2(C(=O)CC[C@H](O)C1=O)[C@H]4[C@@H]3C (stereo in doubt; 11) [listing 1 of 2 here] | – | – | – | – | 27.9
C/C1=C\[C@@H](C)C/C=C/[C@H]2[C@H](O)[C@@]3(C)O[C@@]4(CC56OC5Nc5ccccc56)NC(=O)[C@]2(C(=O)CC[C@H](O)C1=O)[C@H]4[C@@H]3C (stereo in doubt; 11) [listing 2 of 2 here] | – | inactive | inactive | – | –
C/C1=C\[C@@H](C)C/C=C/[C@H]2[C@H](O)[C@@]3(C)O[C@@]4(CC56OC5Nc5ccccc56)NC(=O)[C@]2(C(=O)CC[C@H](O)C1=O)[C@H]4[C@@H]3C (stereo in doubt; 12) | Active | inactive | inactive | – | –
